Screening results deposited in PubChem BioAssay by several laboratories.
STAT1 inh = STAT1 signaling inhibitors, primary screen, cell-based, HTS, luciferase reporter; inhibition, % at 5.5 µM; 200,000 compounds, 0.35% hits; NIH 3T3 STAT1-luciferase reporter, IFN-gamma, luminescence; AID 920, 2007;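 active = inhibition above a set limit, the mean inhibition across all tested compounds plus 3 SD, cut at about 34% in these data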
NF-kB expr up = activators of NF-kB expression in neurons, primary screen, cell-based, HTS | AID 1239, 2008 | 190,000 compounds, 1.6% hits | human neuronal cells, NF-kB reporter expression; stronger effect = higher value | fold change at 12.5 µM; in the data active = fold change above about 3.3
STAT3 inh = IL-6 driven STAT3 reporter inhibitors, primary screen, U3A cells, luciferase, luminescence, MLSCN library | IL-6 STAT3-luciferase reporter; host cell line lacks STAT1 | inhibition, % at 5.5 µM | 190,000 compounds, 0.89% hits | AID 862, 2007;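 active = inhibition above the mean inhibition across all screened compounds plus 3 SD, cut at about 44% in these data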
APP 5'UTR act = activators of APP 5'UTR luciferase reporter, primary screen, SH-SY5Y cells; activation, % at 2 µM; 190,000 compounds, 1% hits; SH-SY5Y APP 5'UTR luciferase reporter, luminescence; zero percent = DMSO vehicle wells;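 active = activation above a set limit, based on mean plus 3 SD of controls, cut at about 140% in these data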
STAT3 activator = IL-6 driven STAT3 reporter potentiators, primary screen, U3A cells, luciferase, luminescence, MLSCN library; IL-6 STAT3-luciferase reporter; 100% = signal with IL-6 EC80 alone; activation (% of control), % at 5.6 µM; AID 871, 2007; 190,000 compounds, 0.91% hits;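 active = activation above the screen-wide mean of compound activation plus 3 SD, cut at about 130% in these data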
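system = STAT3-luciferase reporter U3A cells | reagent = IL-6 stimulus at 33 ng/mL final | timing = 1 h compound pre-exposure, 6 h IL-6 stimulation, 37 °C | measured by = luminescence | evaluation = % activation versus median of IL-6-stimulated wells | control set = IL-6-only wells as 100% reference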
STAT1 act = STAT1 signaling activators, primary screen, cell-based, HTS, luciferase reporter; AID 932, 2007; NIH 3T3 STAT1-luciferase reporter, IFN-gamma, luminescence; 100% = IFN-gamma alone, no compound; activation (% of control), % at 5.5 µM; 200,000 compounds, 2.6% hits;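 active = activation above the screen-wide mean activation plus 3 SD, cut at about 130% in these data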
STAT1 activ conf = STAT1 signaling activators, confirmation, cell-based, HTS, luciferase reporter. 1,200 compounds, 97% hits. activation (% of control), % at 5.7 µM. NIH 3T3 STAT1-luciferase reporter, IFN-gamma potentiation, luminescence; 100% = IFN-gamma EC80 alone, no compound. shares compounds with STAT1 act. AID 1262, 2008;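 active = activation above a set limit carried over from the earlier primary STAT1 screen, cut at about 140% in these data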
NFkB act = NF-kB reporter activators, TNF-alpha stimulated, counter-screen for STAT1 activator project, cell-based, HEK293T, luciferase luminescence; 1,200 compounds, 43% hits; 100% = TNF-alpha with vehicle only; activation (% of control), % at 5.7 µM; shares compounds with STAT1 act;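 active = activation above the mean of solvent-only control wells plus 3 SD, set per campaign, cut at about 130% in these data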;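 also: TNF-alpha given at a submaximal dose yielding about 80% of full reporter signal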
STAT3 act STAT1c = STAT3 reporter activation by STAT1 hits, confirmation, counter-screen for STAT1 activator project, U3A cells, luciferase, luminescence | shares compounds with STAT1 act | IL-6; cells lack STAT1; 100 = IL-6 alone, no compound effect | activation (% of control), % at 5.7 µM | 1,200 compounds, 46% hits;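 active = activation above the solvent-only control well mean plus 3 SD, set per plate batch, cut at about 110% in these data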;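 also: higher means more STAT3 reporter activation so hits are non-selective activators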
A number is an active result; 0 = inactive; - = not tested or not shown. Most compounds without a hit are left out; they make up all but 5.1% or so of the library.

SMILES | STAT1 inh | NF-kB expr up | STAT3 inh | APP 5'UTR act | STAT3 activator | STAT1 act | STAT1 activ conf | NFkB act | STAT3 act STAT1c
CCN1C(=S)SC(=O)C1=C1C=C(C)N(Cc2ccco2)C(C)=C1 | 0 | 0 | 0 | 0 | 0 | 197.8 | 277.9 | 150.8 | 126.5
Cc1cc(Cl)ccc1OCC(=O)N/N=C1\CC2C=CCC12 (stereo unspecified) | 0 | 0 | 0 | 0 | 0 | 0 | - | - | -
O=S(=O)([N-]c1nc2ccccc2nc1-[n+]1ccccc1)c1ccc(F)cc1 | 0 | 0 | 0 | 0 | 0 | 0 | - | - | -
Cc1[nH]n2c(=O)c3c(nc2c1-c1ccc(F)cc1)CCCC3 | 0 | 0 | 0 | 0 | 0 | 0 | - | - | -
NS(=O)(=O)c1ccc(NC(=O)COC(=O)c2ccc3c(c2)OCCO3)cc1 | 0 | 0 | 0 | 0 | 0 | 0 | - | - | -
C/C(=N/NC(=O)c1ccoc1C)c1cccc(NC(=O)C2CC2)c1 | 0 | 0 | 0 | 0 | 0 | 159 | 0 | 0 | 0
Cc1ccc2nc(-c3ccc(NC(=O)CN4C(=O)NC(C)(c5ccc(OC(F)F)cc5)C4=O)cc3)sc2c1 (stereo unspecified) | 0 | 0 | 0 | 150.0 | 0 | 154.6 | 185.5 | 0 | 112.5
CNC(=O)c1c(Br)cnn1-c1ccc(C)cc1 | 0 | 0 | 0 | 0 | 0 | 152.2 | 179.9 | 0 | 115.7
COc1ccc(CCn2ccc(O)c(Cc3c(F)cccc3Cl)c2=O)cc1OC | 0 | 0 | 0 | 0 | 0 | 0 | - | - | -
O=C(Oc1cc(Cl)ccc1Cl)c1ccc(N2CCOCC2)c([N+](=O)[O-])c1 | 0 | 0 | 0 | 0 | 0 | 0 | - | - | -
COc1ccc(-c2nnc(SCC(=O)NCc3ccco3)o2)cc1 | 0 | 0 | 0 | 0 | 0 | 0 | - | - | -
COc1ccc(-n2c3c(cc(C#N)c2=O)C(=O)CCC3)cc1 | 0 | 0 | 0 | 0 | 0 | 0 | - | - | -
CC(C)(C)c1ccc(C(=O)Nc2ccc([N+](=O)[O-])cn2)cc1 | 0 | 0 | 0 | 0 | 0 | 151 | 213 | 135 | 0
CCCCNC1=CC(=O)C(=O)c2ccccc21 | 0 | 0 | 0 | 0 | 0 | 0 | - | - | -
Cc1cc(C(=O)C[N+]2(C)CCOCC2)c(C)n1-c1ccc(Br)cc1 | 0 | 0 | 0 | 0 | 0 | 0 | - | - | -
O=C(/C=C/c1ccccc1Cl)Nc1ccc2c(c1)C(=O)NC2=O | 0 | 0 | 0 | 0 | 0 | 0 | - | - | -
O=C(NC12CC3CC(CC(C3)C1)C2)c1ccc(-c2cccc(Cl)c2)o1 | 0 | 0 | 0 | 192 | 0 | 164 | 210 | 143 | 128
S=C(Nc1ccc(Cl)cc1)c1nc2ccccc2[nH]1 | 0 | 0 | 0 | - | 0 | 167 | 192 | 134 | 0
O=C(Cn1nnc2ccccc21)OCc1ccccc1 | 0 | 0 | 0 | 0 | 0 | 0 | - | - | -
CCOc1ccc2nc(N3CCCCCC3)sc2c1 | 0 | 7.2 | 0 | 194 | 0 | 191 | 246 | 144 | 0
O=C(NC(=S)Nc1ccc2c(c1)OCCO2)c1cccc2ccccc12 | 0 | 0 | 0 | 0 | 0 | 0 | - | - | -
C/C(=N\NC(=O)c1c[nH]c2ccccc12)c1ccccn1 | 0 | 0 | 0 | 0 | 0 | 156.8 | 197.9 | 0 | 0
CCC(C(=O)OCC(=O)Nc1c(Cl)cccc1Cl)c1ccccc1 (stereo unspecified) | 0 | 0 | 0 | 0 | 0 | 0 | - | - | -
COc1ccc2c(c1)CC/C2=N\OC(=O)c1cccc(C)c1 | 0 | 5.9 | 0 | 0 | 0 | 165 | 183 | 137 | 0
CCN(Cc1ccccc1)c1ccc(/C=C(\C#N)c2ccccn2)cc1 | 0 | 0 | 0 | 0 | 0 | 167 | 197 | 143 | 113
